These results are taken from ChEMBL document CHEMBL4011638, “Semisynthetic Flavone-Derived Antimicrobials with Therapeutic Potential against Methicillin-Resistant Staphylococcus aureus (MRSA)” (J Med Chem, 2017).

In brackets after ≈: the same amount, converted by molar mass. Activity calls are given as the source filed them. No cut-off for these calls is given here.

Holding throughout (assay type): functional
Experiment [1] deals with Staphylococcus aureus. Description: Antibacterial activity against methicillin-resistant Staphylococcus aureus DM 9808R after 24 hrs by broth microdilution method. Put shortly:
(§1)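 Broth microdilution per CLSI in cation-adjusted Mueller−Hinton broth, in tubes. Compounds dissolved in H2O or DMF, then diluted in PBS to 1000 μg/mL stocks. Serial 2-fold dilutions were made, with final DMF 2.5%. Organisms were grown on TSA at 35 °C for 20 h and adjusted to ~5× 10^5 CFU/mL. Tubes were incubated at 35 °C for 24 h. MIC was the lowest concentration with no visible growth versus control. Biological replicates.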

In a further experiment the test system is Bacillus cereus. As to the kind of experiment: Antibacterial activity against Bacillus cereus ATCC 11778 after 24 hrs by broth microdilution method. Particulars: ATCC 11778, 24 h. Put shortly:
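MIC by CLSI broth microdilution in cation-adjusted Mueller–Hinton broth, tubes. Compounds in H2O or DMF, diluted in PBS to 1000 μg/mL stocks, then serial 2-fold dilutions (final DMF 2.5%). Inoculum ~5×10^5 CFU/mL from TSA plates grown 35 °C 20 h. Incubation 35 °C 24 h; MIC = no visible growth vs control. Biological replicates.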

For experiment [2], the system named is Staphylococcus aureus. As to the kind of experiment: Antibacterial activity against methicillin-sensitive Staphylococcus aureus DM4400R after 24 hrs by broth microdilution method. The essentials:
as §1

The test system of experiment [3] is Staphylococcus aureus. Description: Bactericidal activity against methicillin-resistant Staphylococcus aureus DM9808R assessed as log reduction in bacterial count at 2 times MIC up to 2 hrs by time kill assay. Put shortly:
(§2)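 Time-kill. Starting inoculum 10^5−10^6 CFU/mL, exposed to 0.5×, 1×, 2× and 4× MIC at 35 °C. Colonies were counted after 24 h at 35 °C and CFU/mL calculated. Biological replicates.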

Experiment [4] concerns Staphylococcus aureus. As to the kind of experiment: Bactericidal activity against methicillin-resistant Staphylococcus aureus DM9808R assessed as log reduction in bacterial count at 4 times MIC up to 2 hrs by time kill assay. The essentials:
as §2

For experiment [5], the system named is Staphylococcus aureus. Description: Induction of plasma membrane permeability in methicillin-resistant Staphylococcus aureus DM9808R assessed as increase in fluorescence intensity at 12.5 ug/ml measured every 1 sec for 50 mins by SYTOX green dye based fluorimetric assay. The essentials: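 Exponential-phase MRSA DM9808R grown on TSA, washed twice and resuspended in PBS (10 mM, pH 7) to OD600 0.2. Cells were loaded with 0.3 μM SYTOX Green in the dark until fluorescence stabilized. Test samples were then added (final DMF 0.5%). Fluorescence at ex 504/em 523 nm was recorded every 1 s for 50 min. Biological replicates.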

Experiment [6] has as its system Staphylococcus aureus. As to the kind of experiment: Antibacterial activity against methicillin-resistant Staphylococcus aureus ATCC 700699 infected in C57BL6 mouse corneas assessed as log reduction in bacterial burden at 0.5 % dosed at 1 day post infection administered 5 times daily for 3 days. Put shortly: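 C57BL6 mice, 6−8 weeks old, 20−30 g, anesthetized with ketamine/xylazine; four per group. Three 1 mm scratches were made on the right cornea and 10 μL of a 6 × 10^8 CFU/mL MRSA ATCC 700699 suspension was applied. From day 1 post infection, agents in PBS (12 mM, pH 7.2) were given topically 5 times daily for 3 days; PBS alone as control. Corneas were homogenized in 0.9% NaCl with 0.25% BSA and plated on TSA for 48 h at 35 °C.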

Regarding `COC(=O)[C@H](CCCNC(=N)N)NC(=O)COc1cc(O)c2c(=O)c(OCC(=O)N[C@@H](CCCNC(=N)N)C(=O)OC)c(-c3ccc(OC)cc3)oc2c1CC=C(C)C`, the MIC against Staphylococcus aureus [1] amounted to 3.8 µM (≈ 3.13 µg/mL); in the experiment on Bacillus cereus, 3.8 µM (≈ 3.13 µg/mL); in the experiment on Staphylococcus aureus [2] it was 3.13 µg/mL (≈ 3.79 µM). For the same molecule, the figures for the Activity in the experiment on Staphylococcus aureus [3], in the experiment with Staphylococcus aureus [4] and in the experiment with Staphylococcus aureus [6] were 3 deltalog10CFU/ml, 3 deltalog10CFU/ml and 2.95 deltalog10CFU/ml, respectively. The result in the experiment on Staphylococcus aureus [5] was Active.
